# Reference: PMC8177775 (Cancer Science, 2021)
# “And” between values parts separate entries of the source, which are not always exact repeats. Equal values may be shown once. “Also recorded” adds a separate entry of the source.
# Columns and labels:
# Format in all cases: in vivo, human
# [1] = Plasma pharmacokinetics of milademetan; details: for AUC: AUCtau
# [2] = test system: solid tumors; experiment: Efficacy assessment by RECIST version 1.1
# Outline: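 Adults with relapsed or refractory solid tumors took oral test compound (tosylate salt) QD on days 1–21 of 28-day cycles at 60, 90 or 120 mg. Response was assessed by RECIST 1.1 using CT and MRI every 8 weeks through cycle 8, then every 12 weeks. Minimum SD duration was 8 weeks after first dose. Summaries were descriptive over patients with efficacy data.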
# [3] = test system: macrophage inhibitory cytokine‐1 (MIC‐1) levels in serum; experiment: Serum MIC-1
# Outline: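 Serum was drawn on cycle 1 day 1 before dosing and 6 h post dose, and on days 2, 8, 15 and 21, during oral QD dosing on days 1–21 at 60, 90 or 120 mg. MIC-1 (GDF-15) was quantified by quantitative sandwich ELISA for human GDF-15. Change from baseline was summarized by cohort using descriptive statistics.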
# [4] = Day 21 of cycle 1, Cohort 2 (90 mg/d) (n = 9), oral QD, mean (SD)
# [5] = human, plasma, po, 60 mg/d, Day 1 of cycle 1, Cohort 1 (60 mg/d) (n = 3), oral QD, mean (SD)
# [6] = human, plasma, po, 60 mg/d, Day 21 of cycle 1, Cohort 1 (60 mg/d) (n = 2), oral QD, mean (SD)
# [7] = human, plasma, po, 90 mg/d, Day 1 of cycle 1, Cohort 2 (90 mg/d) (n = 11), oral QD, mean (SD)
compound,measurement,setting,value
"CC1(C)CCC2(CC1)N[C@@H](C(=O)N[C@@H]1CC[C@@H](C(N)=O)OC1)[C@H](c1ccnc(Cl)c1F)[C@]21C(=O)Nc2cc(Cl)ccc21 [milademetan, Milademetan]",Plasma concentration versus dose,[1]; 60 to 120 mg QD,increased in a dose‐dependent manner; also recorded: dose‐dependent increase
same,Ctrough,"[1]; Day 21 of cycle 1, Cohort 1 (60 mg/d) (n = 2), oral QD, mean (SD)",192 (29.7) ng/mL
same,Accumulation rate,[1]; [4],1.65 (0.440)
same,Ctrough,[1]; [4],389 (234) ng/mL
same,Ctrough,"[1]; Day 21 of cycle 1, Cohort 3 (120 mg/d) (n = 1), oral QD, SD not calculated",552 (NC) ng/mL
same,PK linearity,[1]; dose range of 60 to 120 mg/day,linear PK
same,half-life,"[1]; human, plasma, oral, Mean t1/2, day 1, across 60- to 120-mg cohorts",15.1 to 17.9 h
same,half-life,"[1]; human, plasma, oral, Mean t1/2, day 21, across 60- to 120-mg cohorts",18.1 to 26.1 h
same,Tmax,"[1]; human, plasma, oral, Median Tmax, all cohorts",~3 h
same,AUC(0-inf),"[1]; human, plasma, po, 60 mg/d",6320 ng·h/mL
same,AUC,[1]; [5],4250 ng·h/mL
same,AUC,[1]; [6],7390 ng·h/mL
same,Cmax,[1]; [5],429 ng/mL
same,Cmax,[1]; [6],625 ng/mL
same,Tmax,"[1]; human, plasma, po, 60 mg/d, Tmax, Day 1 of cycle 1, Cohort 1 (60 mg/d) (n = 3), oral QD, median (minimum, maximum)",3 h
same,Tmax,"[1]; human, plasma, po, 60 mg/d, Tmax, Day 21 of cycle 1, Cohort 1 (60 mg/d) (n = 2), oral QD, median (minimum, maximum)",2.48 h
same,half-life,"[1]; human, plasma, po, 60 mg/d, t1/2, Day 1 of cycle 1, Cohort 1 (60 mg/d) (n = 3), oral QD, mean (SD)",15.1 h
same,half-life,"[1]; human, plasma, po, 60 mg/d, t1/2, Day 21 of cycle 1, Cohort 1 (60 mg/d) (n = 2), oral QD, mean (SD)",18.1 h
same,AUC,[1]; [7],8380 ng·h/mL
same,Cmax,[1]; [7],692 ng/mL
same,Cmax,"[1]; human, plasma, po, 90 mg/d, Day 21 of cycle 1, Cohort 2 (90 mg/d) (n = 9), oral QD, mean (SD)",995 ng/mL
same,Tmax,"[1]; human, plasma, po, 90 mg/d, Tmax, Day 1 of cycle 1, Cohort 2 (90 mg/d) (n = 11), oral QD, median (minimum, maximum)",3 h
same,Tmax,"[1]; human, plasma, po, 90 mg/d, Tmax, Day 21 of cycle 1, Cohort 2 (90 mg/d) (n = 9), oral QD, median (minimum, maximum)",3.02 h
same,half-life,"[1]; human, plasma, po, 90 mg/d, t1/2, Day 1 of cycle 1, Cohort 2 (90 mg/d) (n = 11), oral QD, mean (SD)",15.4 h
same,half-life,"[1]; human, plasma, po, 90 mg/d, t1/2, Day 21 of cycle 1, Cohort 2 (90 mg/d) (n = 9), oral QD, mean (SD)",20.9 h
same,Cmax,"[1]; human, plasma, po, 120 mg/d, Day 1 of cycle 1, Cohort 3 (120 mg/d) (n = 4), oral QD, mean (SD)",1140 ng/mL
same,Tmax,"[1]; human, plasma, po, 120 mg/d, Tmax, Day 1 of cycle 1, Cohort 3 (120 mg/d) (n = 4), oral QD, median (minimum, maximum)",3.01 h
same,Tmax,"[1]; human, plasma, po, 120 mg/d, Tmax, Day 21 of cycle 1, Cohort 3 (120 mg/d) (n = 1), oral QD, median (minimum, maximum)",2.95 h
same,half-life,"[1]; human, plasma, po, 120 mg/d, t1/2, Day 1 of cycle 1, Cohort 3 (120 mg/d) (n = 4), oral QD, mean (SD)",17.9 h
same,AUC(0-t),"[1]; human, plasma, po, 120 mg/day",25600 ng·h/mL
same,Complete or partial response,[2]; 16 patients,No patients achieved complete or partial response
same,Antitumor activity,[2]; Japanese patients with solid tumors,modest antitumor activity
same,"Disease control rate, percentage of patients (95% CI)",[2]; Total (n = 16),43.8%
same,"Progressive disease, percentage of patients (95% CI)",[2]; Total (n = 16),31.3%
same,"Stable disease, percentage of patients (95% CI)",[2]; Total (n = 16),43.8%
same,PFS rate (95% CI),[2]; at 3 months,56.8%
same,PFS rate (95% CI),"[2]; at 6, 9, and 12 months",35.5%
same,Patients with a PFS event,"[2]; efficacy analysis set, 17 patients",Eight of the 17 patients
same,"Median (minimum, maximum) PFS",[2]; including censored patients,"15.29 (0.1, 202.1) weeks and 15.3 (0.1+, 202.1+) weeks"
same,Median (range) duration of stable disease,[2]; including censored patients,"55.4 (7.3‐202.1) weeks and 55.4 (7.3+, 202.1+) weeks"
same,PFS of one patient,[2]; one patient in the 60-mg cohort with SD as best response,202.1 weeks
same,"Increase of MIC-1 levels from baseline to day 21, mean (SD)",[3]; 60-mg cohort,2175.7 (1677.40) pg/mL
same,"Increase of MIC-1 levels from baseline to day 21, mean (SD)",[3]; 90-mg cohort,9514.5 (6812.78) pg/mL
same,"Increase of MIC-1 levels from baseline to day 21, mean (SD)",[3]; 120-mg cohort,7930.5 (7636.72) pg/mL
same,Mean MIC-1 levels after administration,[3]; all cohorts,increased from baseline in all cohorts
